{
  "source": "ChEMBL document CHEMBL4177705",
  "about": "“Antiplasmodial alkaloids from bulbs of Amaryllis belladonna Steud” (Bioorg Med Chem Lett, 2018)",
  "key": {"[1]": {"tested_on": "Plasmodium falciparum", "assay": "Antiplasmodial activity against chloroquine-resistant ring stage Plasmodium falciparum Dd2 after 72 hrs by SYBR green 1 dye based assay", "assay_type": "functional, organism-based"}, "[2]": {"tested_on": "A2780", "assay": "Cytotoxicity against human A2780 cells", "assay_type": "cell-based", "procedure,_shortened": "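Antiproliferative assay on the A2780 ovarian cell line, reported as IC50 in µM.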"}, "[3]": {"conditions": "Plasmodium falciparum, Dd2, 72 h, read-out: IC50; call rule not given here"}, "[4]": {"conditions": "Homo sapiens, A2780, read-out: IC50"}},
  "data": [
    {"smiles": "COc1c2c(cc3c1OCO3)[C@]13C=C[C@H](OC)C[C@H]1[N@](C2)C[C@H]3OC(C)=O", "values": [
      {"measurement": "IC50", "setting": "[1]; [3]", "value": 35, "unit": "µM"},
      {"measurement": "IC50", "setting": "[2]; [4]", "value": "> 60", "unit": "µM"}
    ]},
    {"smiles": "COc1c2c(cc3c1OCO3)[C@@]13CC[N@@](C2)[C@@H]1[C@H](O)[C@H](OC)C[C@H]3O", "values": [
      {"measurement": "IC50", "setting": "[1]; [3]", "value": 37, "unit": "µM"},
      {"measurement": "IC50", "setting": "[2]; [4]", "value": "> 60", "unit": "µM"}
    ]},
    {"smiles": "COC1=CC(=O)[C@@]23CCN(Cc4c2cc2c(c4OC)OCO2)[C@@H]3C1", "note": "[DISTICHAMINE]", "values": [
      {"measurement": "IC50", "setting": "[1]; [3]", "value": "> 50", "unit": "µM"},
      {"measurement": "IC50", "setting": "[2]; [4]", "value": "> 60", "unit": "µM"}
    ]},
    {"smiles": "O=c1c2cc3c(cc2c2cccc4ccn1c42)OCO3", "values": [
      {"measurement": "IC50", "setting": "[1]", "value": "Not Active"},
      {"measurement": "IC50", "setting": "[2]; a2780", "value": "Non-Toxic"}
    ]},
    {"smiles": "COc1c2c(cc3c1OCO3)[C@]13C=C[C@H](OC)C[C@H]1[N@](C2)C[C@H]3O", "values": [
      {"measurement": "IC50", "setting": "[1]; [3]", "value": 7.3, "unit": "µM"},
      {"measurement": "IC50", "setting": "[2]; [4]", "value": "> 60", "unit": "µM"}
    ]},
    {"smiles": "C[C@@H]1CC[C@H]2[C@@H](C)C(=O)O[C@@H]3O[C@@]4(C)CC[C@@H]1[C@]32OO4", "note": "[ARTEMISININ]", "values": [
      {"measurement": "IC50", "setting": "[1]; [3]", "value": 0.0121, "unit": "µM"}
    ]},
    {"smiles": "CC(=O)O[C@@H]1CC=C2CCN3Cc4cc5c(cc4[C@H]1[C@@H]23)OCO5", "note": "[ACETYLCARANINE]", "values": [
      {"measurement": "IC50", "setting": "[1]; [3]", "value": 3.5, "unit": "µM"},
      {"measurement": "IC50", "setting": "[2]; [4]", "value": 56, "unit": "µM"}
    ]}
  ]
}
